# Source: ChEMBL document CHEMBL3407388, “Synthesis, anticancer activity and molecular docking studies on a series of heterocyclic trans-cyanocombretastatin analogues as antitubulin agents” (2015)
# Tests used:
# Format in all cases: functional
# M14 = assay: Cytotoxicity against human M14 cells assessed as growth inhibition after 48 hrs by SRB assay; details: M14, 48 h
# In short: (§1)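 NCI 60-cell panel; compounds passing a single-dose screen (10−5 M, 48 h) were tested at five 10-fold dilutions (10−4 to 10−8 M) with 48 h drug exposure. GI50 is the molar concentration giving 50% reduction in net cell growth relative to cell numbers on day 0.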
# NCI-H23 = assay: Cytotoxicity against human NCI-H23 cells assessed as growth inhibition after 48 hrs by SRB assay; details: NCI-H23, 48 h; in short: as §1
# SK-MEL-5 = assay: Cytotoxicity against human SK-MEL-5 cells assessed as growth inhibition after 48 hrs by SRB assay; details: SK-MEL-5, 48 h; in short: as §1
# [1] = Cytotoxicity against human PC3 cells assessed as growth inhibition after 48 hrs by SRB assay; details: PC-3, 48 h; in short: as §1
# BT-549 = assay: Cytotoxicity against human BT549 cells assessed as growth inhibition after 48 hrs by SRB assay; details: BT-549, 48 h; in short: as §1
# LOX IMVI = assay: Cytotoxicity against human LOXIMVI cells assessed as growth inhibition after 48 hrs by SRB assay; in short: as §1
# MDA-MB-435 = assay: Cytotoxicity against human MDA-MB-435 cells assessed as growth inhibition after 48 hrs by SRB assay; details: MDA-MB-435, 48 h; in short: as §1
# [2] = Cytotoxicity against human OVCAR3 cells assessed as growth inhibition after 48 hrs by SRB assay; details: OVCAR-3, 48 h; in short: as §1
# [3] = Cytotoxicity against human UO31 cells assessed as growth inhibition after 48 hrs by SRB assay; details: UO-31, 48 h
# U-251 = assay: Cytotoxicity against human U251 cells assessed as growth inhibition after 48 hrs by SRB assay; details: U-251, 48 h
# TK-10 = assay: Cytotoxicity against human TK10 cells assessed as growth inhibition after 48 hrs by SRB assay; details: TK-10, 48 h
# KM12 = assay: Cytotoxicity against human KM12 cells assessed as growth inhibition after 48 hrs by SRB assay; details: KM12, 48 h; in short: as §1
# [4] = Cytotoxicity against human HCT116 cells assessed as growth inhibition after 48 hrs by SRB assay; details: HCT-116, 48 h; in short: as §1
# RPMI-8226 = assay: Cytotoxicity against human RPMI8226 cells assessed as growth inhibition after 48 hrs by SRB assay; details: RPMI-8226, 48 h; in short: as §1
# SF-268 = assay: Cytotoxicity against human SF268 cells assessed as growth inhibition after 48 hrs by SRB assay; details: SF-268, 48 h; in short: as §1
# RXF 393 = assay: Cytotoxicity against human RXF393 cells assessed as growth inhibition after 48 hrs by SRB assay; details: RXF 393, 48 h; in short: as §1
# A498 = assay: Cytotoxicity against human A498 cells assessed as growth inhibition after 48 hrs by SRB assay; details: A498, 48 h; in short: as §1
# MCF7 = assay: Cytotoxicity against human MCF7 cells assessed as growth inhibition after 48 hrs by SRB assay; details: MCF7, 48 h; in short: as §1
# SN12C = assay: Cytotoxicity against human SN12C cells assessed as growth inhibition after 48 hrs by SRB assay; in short: as §1
# HCC 2998 = assay: Cytotoxicity against human HCC2998 cells assessed as growth inhibition after 48 hrs by SRB assay; details: HCC 2998, 48 h; in short: as §1
# SW-620 = assay: Cytotoxicity against human SW620 cells assessed as growth inhibition after 48 hrs by SRB assay; details: SW-620, 48 h
# [5] = Cytotoxicity against human OVCAR4 cells assessed as growth inhibition after 48 hrs by SRB assay; details: OVCAR-4, 48 h; in short: as §1
# MDA-MB-231 = assay: Cytotoxicity against human MDA-MB-231 cells assessed as growth inhibition after 48 hrs by SRB assay; details: MDA-MB-231, 48 h; in short: as §1
# SF-295 = assay: Cytotoxicity against human SF295 cells assessed as growth inhibition after 48 hrs by SRB assay; details: SF-295, 48 h; in short: as §1
# NCI-H460 = assay: Cytotoxicity against human NCI-H460 cells assessed as growth inhibition after 48 hrs by SRB assay; details: NCI-H460, 48 h; in short: as §1
# [6] = Cytotoxicity against human NCI-ADR-RES cells assessed as growth inhibition after 48 hrs by SRB assay; in short: as §1
# [7] = Cytotoxicity against human OVCAR8 cells assessed as growth inhibition after 48 hrs by SRB assay; details: OVCAR-8, 48 h; in short: as §1
# DU-145 = assay: Cytotoxicity against human DU145 cells assessed as growth inhibition after 48 hrs by SRB assay; details: DU-145, 48 h; in short: as §1
# [8] = Cytotoxicity against human UACC62 cells assessed as growth inhibition after 48 hrs by SRB assay; details: UACC-62, 48 h
# CAKI-1 = assay: Cytotoxicity against human Caki1 cells assessed as growth inhibition after 48 hrs by SRB assay; details: CAKI-1, 48 h; in short: as §1
# SNB-75 = assay: Cytotoxicity against human SNB75 cells assessed as growth inhibition after 48 hrs by SRB assay; details: SNB-75, 48 h
# SK-OV-3 = assay: Cytotoxicity against human SKOV3 cells assessed as growth inhibition after 48 hrs by SRB assay; details: SK-OV-3, 48 h; in short: as §1
# 786-0 = assay: Cytotoxicity against human 786-0 cells assessed as growth inhibition after 48 hrs by SRB assay; details: 786-0, 48 h; in short: as §1
# SNB-19 = assay: Cytotoxicity against human SNB19 cells assessed as growth inhibition after 48 hrs by SRB assay; details: SNB-19, 48 h; in short: as §1
# NCI-H226 = assay: Cytotoxicity against human NCI-H226 cells assessed as growth inhibition after 48 hrs by SRB assay; details: NCI-H226, 48 h; in short: as §1
# HL-60(TB) = assay: Cytotoxicity against human HL-60(TB) cells assessed as growth inhibition after 48 hrs by SRB assay; details: HL-60, 48 h
# In short: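 NCI 60-cell panel, leukemia subpanel. Five-dose screen at 10-fold dilutions from 10−4 to 10−8 M with 48 h drug exposure. GI50 is the molar concentration giving 50% reduction in net cell growth compared with cell numbers on day 0.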
# MOLT-4 = assay: Cytotoxicity against human MOLT4 cells assessed as growth inhibition after 48 hrs by SRB assay; details: MOLT-4, 48 h; in short: as §1
# IGROV-1 = assay: Cytotoxicity against human IGROV1 cells assessed as growth inhibition after 48 hrs by SRB assay; details: IGROV-1, 48 h; in short: as §1
# HT-29 = assay: Cytotoxicity against human HT-29 cells assessed as growth inhibition after 48 hrs by SRB assay; details: HT-29, 48 h; in short: as §1
# [9] = Cytotoxicity against human HCT15 cells assessed as growth inhibition after 48 hrs by SRB assay; details: HCT-15, 48 h; in short: as §1
# SF-539 = assay: Cytotoxicity against human SF539 cells assessed as growth inhibition after 48 hrs by SRB assay; details: SF-539, 48 h; in short: as §1
# COLO 205 = assay: Cytotoxicity against human COLO205 cells assessed as growth inhibition after 48 hrs by SRB assay; details: COLO 205, 48 h; in short: as §1
# [10] = Cytotoxicity against human OVCAR5 cells assessed as growth inhibition after 48 hrs by SRB assay; details: OVCAR-5, 48 h; in short: as §1
smiles,measurement,setting,value
COc1cc(/C(C#N)=C/c2nc3ccccc3s2)cc(OC)c1OC,GI50,M14,193 nM
same,GI50,NCI-H23,3250 nM
same,GI50,SK-MEL-5,100 nM
same,GI50,[1],341 nM
same,GI50,BT-549,12200 nM
same,GI50,LOX IMVI,73 nM
same,GI50,MDA-MB-435,21 nM
same,GI50,[2],31 nM
same,GI50,[3],83 nM
same,GI50,U-251,1650 nM
same,GI50,TK-10,63 nM
same,GI50,KM12,278 nM
same,GI50,[4],52 nM
same,GI50,RPMI-8226,237 nM
same,GI50,SF-268,1030 nM
same,GI50,RXF 393,148 nM
same,GI50,A498,198 nM
same,GI50,MCF7,34 nM
same,GI50,SN12C,515 nM
same,GI50,HCC 2998,297 nM
same,GI50,SW-620,38 nM
same,GI50,[5],3860 nM
same,GI50,MDA-MB-231,992 nM
same,GI50,SF-295,508 nM
same,GI50,NCI-H460,336 nM
same,GI50,[6],59 nM
same,GI50,[7],438 nM
same,GI50,DU-145,333 nM
same,GI50,[8],52 nM
same,GI50,CAKI-1,47 nM
same,GI50,SNB-75,145 nM
same,GI50,SK-OV-3,626 nM
same,GI50,786-0,1060 nM
same,GI50,SNB-19,2490 nM
same,GI50,NCI-H226,844 nM
same,GI50,HL-60(TB),66 nM
same,GI50,MOLT-4,9200 nM
same,GI50,IGROV-1,1270 nM
same,GI50,HT-29,37 nM
same,GI50,[9],45 nM
same,GI50,SF-539,97 nM
same,GI50,COLO 205,36 nM
same,GI50,[10],347 nM
COc1ccc2[nH]cc(/C=C(\C#N)c3cc(OC)c(OC)c(OC)c3)c2c1,GI50,M14,52 nM
same,GI50,NCI-H23,101 nM
same,GI50,SK-MEL-5,36 nM
same,GI50,[1],54 nM
same,GI50,BT-549,348 nM
same,GI50,LOX IMVI,74 nM
same,GI50,MDA-MB-435,27 nM
same,GI50,[2],34 nM
same,GI50,[3],1260 nM
same,GI50,U-251,50 nM
same,GI50,TK-10,20100 nM
same,GI50,KM12,44 nM
same,GI50,[4],45 nM
same,GI50,RPMI-8226,241 nM
same,GI50,SF-268,2140 nM
same,GI50,RXF 393,33 nM
same,GI50,A498,25 nM
same,GI50,MCF7,36 nM
same,GI50,SN12C,715 nM
same,GI50,HCC 2998,119 nM
same,GI50,SW-620,46 nM
same,GI50,[5],1350 nM
same,GI50,MDA-MB-231,299 nM
same,GI50,SF-295,42 nM
same,GI50,NCI-H460,37 nM
same,GI50,[6],37 nM
same,GI50,[7],148 nM
same,GI50,DU-145,153 nM
same,GI50,[8],59 nM
same,GI50,CAKI-1,72 nM
same,GI50,SNB-75,43 nM
same,GI50,SK-OV-3,56 nM
same,GI50,786-0,85 nM
same,GI50,SNB-19,89 nM
same,GI50,NCI-H226,170 nM
same,GI50,HL-60(TB),59 nM
same,GI50,MOLT-4,198 nM
same,GI50,IGROV-1,379 nM
same,GI50,HT-29,38 nM
same,GI50,[9],68 nM
same,GI50,SF-539,71 nM
same,GI50,COLO 205,51 nM
same,GI50,[10],516 nM
